Source: PubChem BioAssay
PAFAH1B2 inh: inhibitors of human PAFAH1B2; P68402; hit rate 1.2% among 340,000; inhibition, % at 3.39 µM; recombinant PAFAH1B2, FP-rhodamine activity probe, fluorescence polarization;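 active = inhibition above the mean of all tested compounds plus 3 SD, cut at about 24% in these data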
PAFAH1B3 inh: blocks human PAF acetylhydrolase 1B catalytic subunit 3 | recombinant PAFAH1B3, FP-rhodamine probe, fluorescence polarization | inhibition, % at 3.39 µM | hit rate 0.28% among 340,000 | AID 492972;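 active = inhibition above the screen-wide average of all tested compounds plus 3 SD, cut at about 25% in these data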
pPAFAH FP inh: pPAFAH (human) enzyme inhibition; Q13093; recombinant pPAFAH, FP-rhodamine probe fluorescence polarization; inhibition, % at 3.39 µM; hit rate 1.5% among 330,000;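 active = inhibition above the mean inhibition across the screen plus 3 SD, cut at about 25% in these data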;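 also: inhibitors block binding of the rhodamine activity-based probe so polarization drops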
Apaf-1 inh: blocks human Apaf-1 apoptosome activity | reconstituted apoptosome caspase-3 activity, DEVD-Rh110 fluorescence | inhibition, % at 20 µM | hit rate 0.71% among 330,000 | AID 489030; active = inhibition of at least 40% at 20 µM
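detection = Rh110 fluorescence intensity | test system = biochemical Apaf-1 apoptosome reconstitution | also added = cytochrome c and DEVD-Rh110 substrate | schedule = 30 min plus 50 min, RT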
PAFAH2 FP inh: inhibitors of human PAFAH2 | hit rate 0.99% among 340,000 | recombinant PAFAH2, FP-rhodamine activity probe, fluorescence polarization | inhibition, % at 3.39 µM | AID 492956;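 active = inhibition above the mean over all tested compounds plus 3 SD, cut at about 30% in these data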;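 also: inhibitors block probe labeling of enzyme so polarization drops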
Of the large screens only hits and unclear results are named; the others gave an inactive call. The list is not random: actives were taken first. Their share in the collection is about 3.1%.

CCCn1nnc(NC(=O)Cc2ccc(Cl)cc2)n1	PAFAH1B2 inh 27.3
COc1cccc(NC(=O)CN(C)C(=O)c2cc(-c3ccco3)nc3ccccc23)c1	none
O=C(Nc1nc(-c2ccco2)c(-c2ccco2)s1)c1ccc(F)cc1F	none (no result: pPAFAH FP inh)
Cc1onc(-c2ccccc2Cl)c1C(=O)NNC(=O)c1ccccc1F	none
CCSC1OC(C(COC(C)=O)OC(C)=O)C(OC(C)=O)C1NC(C)=S (configuration not stated)	none (no result: pPAFAH FP inh, Apaf-1 inh)
O=C(COC(=O)c1ccc(F)cc1Cl)NC1CCCCCCC1	pPAFAH FP inh 33, PAFAH2 FP inh 86
COc1ccc(C(=O)OCC(=O)Nc2ccc(F)c(F)c2)cc1OC	pPAFAH FP inh 29.8, PAFAH2 FP inh 81.8
O=C1C(CCCNC(=S)NCc2ccccc2)NC(=S)N1Cc1ccccc1 (configuration not stated)	PAFAH1B2 inh 25
O=C(Cc1ccsc1)NNC(=O)c1ccccc1Cl	none
O=C(NCc1ccco1)C1CCCN(c2nnc(-n3cccc3)s2)C1 (configuration not stated)	none
O=C(/C=C/c1ccc(O)c([N+](=O)[O-])c1)c1ccc2ccccc2c1	PAFAH1B2 inh 28.8, pPAFAH FP inh 31.6, PAFAH2 FP inh 44.0
O=C(O)c1ccc2oc(=O)c(S(=O)(=O)c3ccc(F)cc3)cc2c1	PAFAH1B2 inh 31.6, PAFAH2 FP inh 44.6
Cc1ccc(SCC(=O)OCC(=O)N2CCN(C(=O)c3ccco3)CC2)c(C)c1	pPAFAH FP inh 33.6
Cc1cc(C)c(S(=O)(=O)N2CCCCC2CCNC(=O)C(=O)NCc2cccnc2)c(C)c1 (configuration not stated)	none
O=S(=O)(NC1C2CC3CC(C2)CC1C3)c1ccccc1 (configuration not stated)	PAFAH1B2 inh 26
O=C(NCc1ccco1)c1cccc2c1C(=O)c1ccc(N3CCC(Cc4ccccc4)CC3)cc1S2(=O)=O	pPAFAH FP inh 33.1
Cc1ccc(SCC(=O)O/N=C(\N)c2cccc([N+](=O)[O-])c2)cc1	PAFAH1B2 inh 36
Cc1cnc(NC(=O)C2CC=CCC2)s1 (configuration not stated)	none
COc1ccccc1/C=C/CN1CCC(Oc2cc(C(=O)NC3CC3)ccc2OC)CC1	none
C=C(C)C(=O)OCC(O)COc1ccc(C(C)(C)c2ccc(OCC(O)COC(=O)C(=C)C)cc2)cc1 (configuration not stated)	none
Cc1ccc(S(=O)(=O)Oc2ccc(/C=C3\C(=N)N4N=C(S(C)(=O)=O)SC4=NC3=O)cc2)cc1	PAFAH1B2 inh 59.8
C=CCNc1nc(C(=O)OCC(=O)NCc2ccccc2OC)cs1	none
Cc1ccc(SCCNC(=O)c2ccccc2F)cc1	PAFAH1B2 inh 25
O=C(COC(=O)c1ccc(F)cc1Cl)NC1CCS(=O)(=O)C1 (configuration not stated)	none
CCN(CC)S(=O)(=O)c1cc(NC(=O)COC(=O)C2CCC2)ccc1C	none
CC(c1ccccc1)C(NC(=O)OCC1c2ccccc2-c2ccccc21)C(=O)O (configuration not stated)	PAFAH1B2 inh 29.2
Cc1ccc(Sc2ccc(/C=C3/C(=O)NN(c4ccccc4)C3=O)o2)cc1	PAFAH1B2 inh 36
O=C(NNC(=O)C1CCN(S(=O)(=O)c2ccc(Cl)cc2)CC1)c1ccccc1	PAFAH1B2 inh 34
CC(C)(C)c1ccc(NC(=O)COC(=O)c2ccc3ncsc3c2)cc1	none
NC(N)=N/N=C/c1ccc(OCc2ccccc2Cl)cc1	Apaf-1 inh 42.9
CC(C)(C)N=Cc1c(O)ccc2oc3c(c12)CCCC3	none
O=C(CCN1C(=O)/C(=C\c2cccc(Br)c2)SC1=S)N1CCOCC1	none
O=c1c2[nH]cnc2n(-c2cccc(Br)c2)c(=O)n1Cc1ccccc1	none
Cc1cc(C)cc(NC(=O)N2CCN(C/C=C/c3ccccc3)CC2)c1	none
O=C(O/N=C1/CCSc2ccccc21)c1ccc(F)cc1	PAFAH1B2 inh 24, PAFAH2 FP inh 47
Cc1ccc(N/N=C2\CC(=O)c3ccccc32)cc1Cl	Apaf-1 inh 76 (no result: PAFAH1B2 inh, PAFAH1B3 inh, PAFAH2 FP inh)
CCn1c(CSc2nnc(-c3ccncc3)n2C)nc2cc(C(=O)O)ccc21	PAFAH1B2 inh 37, PAFAH1B3 inh 36, pPAFAH FP inh 26, PAFAH2 FP inh 49
O=C(NCCc1ccc(Cl)cc1)c1cc2ccccn2n1	PAFAH1B2 inh 30.0
COc1cc(/C=C/C(=O)OCC(=O)N2CC(=O)Nc3ccccc32)ccc1O	none
COc1cc(/C=C/C(=O)OCC(=O)Nc2ccc(S(N)(=O)=O)cc2)ccc1O	none
O=C(Nn1nnnc1Nc1ccccc1)C12CC3CC(CC(C3)C1)C2	PAFAH1B2 inh 27
